The source of these data is paper PMC12219203 (Nature Communications, 2025).

The test system of one data set is Tlr4-/- BMDMs. Briefly: Cytokine secretion by Tlr4-/- BMDMs. As to conditions: ELISA, 24 h; GM 4 mM, MDP 0.4 mM, LPS 100 ng/mL, CpG 100 nM. It is filed as cell-based, mouse. The gist of the method:
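Murine BMDMs were differentiated 6 days in complete medium with 20 ng/mL GM-CSF or 10% L929 supernatant, then switched to serum-free IMDM and stimulated 24 h. Mouse TNF-α and IL-6 in culture supernatants were quantified by sandwich ELISA. Samples were prediluted in 1% BSA in PBS, pH 7.4, where needed.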

Data set [1] concerns murine bone marrow-derived dendritic cells (cDC2). Nature of the data set: CD80/86 surface expression in cDC2s of BMDCs. It is filed as cell-based, mouse. As to conditions: 50, 100, 200 μM, 18 h. The method, boiled down:
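Bone marrow from femur and tibia of C57BL/6J female mice was red-cell-lysed and plated at 2,000,000 cells/mL in medium with FLT3 ligand-containing supernatant, with feeding on days 3 and 6. DCs were reseeded at 2,000,000 cells/well and stimulated 18 h. Cells were Fc-blocked, stained with anti-CD80, anti-CD86 and live/dead dye, and analysed by flow cytometry as MFI in gated cDC2s.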

Data set [2] deals with NF-κB p65 and MAPK p38 phosphorylation in WT BMDMs. Briefly: Immunoblot of p65 and p38 phosphorylation in WT BMDMs. It is filed as cell-based, mouse. As to conditions: GM 5 mM. The method, boiled down: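 Bone-marrow macrophages from WT or Tlr4-/- C57BL/6J mice were stimulated directly with 5 mM test compound or 500 ng/mL LPS. Cells were lysed in Tris/SDS/Triton buffer with protease and phosphatase inhibitors plus 10 mM DTT and boiled, then run on SDS-PAGE and transferred to PVDF. Blots were probed with rabbit antibodies to total or phospho-p65, total or phospho-p38 and GAPDH (1:1000, 4 °C overnight), then HRP anti-rabbit (1:5000).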
On the technique in general: In western blotting, separated proteins are transferred to a membrane and probed.

The target in a further data set is mTLR4/mMD2 (wt / F126A) (Mus musculus, UniProt Q9JHF9+Q9QUK6, F126A). Nature of the data set: NF-κB SEAP in HEK-Blue Null1, mTLR4 wt / mMD2 F126A. It is filed as cell-based. As to conditions: GM 0.4, 0.2 mM; LPS 100 ng/mL; 24 h. The gist of the method:
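Point mutants of mTLR4 or mMD2 were made by site-directed mutagenesis. HEK-Blue Null1 cells were co-transfected by lipofection for 16 h with 500 ng total of mTLR4 and Myc-tagged mMD2 plasmids (1:1); mock wells received lipofection reagent only. After a medium change the next day, cells were treated for 24 h. NF-κB SEAP was measured and normalised to water-treated samples; data are mean ± s.e.m., n = 3.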

Data set [3] is described as follows: GM abundance in mouse gut after intraperitoneal injection. It is filed as in vivo. As to conditions: mice, i.p. injection of GM; LC-MS.
In a further data set the test system is NOD2. Nature of the data set: HEK-Blue NOD2 SEAP reporter assay. As to conditions: MDP, M-AE 200 nM; GM, M 20 μM; 18 h. It is filed as cell-based, human. The gist of the method:
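HEK-Blue hNod1 or hNod2 cells were seeded at 50,000 cells/well in DMEM/10% FBS without selection antibiotics and stimulated at once for 18 h (n = 3). Supernatant was mixed 1:4 with Quanti-Blue and incubated 6 h at 37 °C, and absorbance was read at 620 nm. Values were blanked against water-treated wells, and the respective parental Null cell readouts were subtracted.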

The next data set concerns the target mTLR4 (Mus musculus, UniProt Q9JHF9+Q9QUK6). Briefly: HEK-Blue mTLR4 SEAP reporter assay. It is filed as cell-based. As to conditions: 24 h.
The subject of data set [4] is IRF signaling in RAW-Dual WT cells. Briefly: RAW-Dual WT IRF reporter. It is filed as cell-based, mouse. The settings on record: 24 h.
The target of a further data set is mTLR4/mMD2 (wt / F119A) (Mus musculus, UniProt Q9JHF9+Q9QUK6, F119A). Nature of the data set: NF-κB SEAP in HEK-Blue Null1, mTLR4 wt / mMD2 F119A. It is filed as cell-based. As to conditions: GM 0.4, 0.2 mM, 24 h. The method, boiled down: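 Site-directed mTLR4 or mMD2 variants were made by mutagenesis. HEK-Blue Null1 cells were co-transfected 16 h with 500 ng mTLR4 and mMD2-Myc plasmids (1:1) by lipofection; mock cells got water/Lipofectamine. After a medium change, cells were treated 24 h. Supernatant SEAP was measured with Quanti-Blue (37 °C, 6 h, A620), normalized to H2O-treated cells; mean ± s.e.m., n = 3.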
mTLR4/mMD2 (wt / F119A), sequence (Q9QUK6 26-835): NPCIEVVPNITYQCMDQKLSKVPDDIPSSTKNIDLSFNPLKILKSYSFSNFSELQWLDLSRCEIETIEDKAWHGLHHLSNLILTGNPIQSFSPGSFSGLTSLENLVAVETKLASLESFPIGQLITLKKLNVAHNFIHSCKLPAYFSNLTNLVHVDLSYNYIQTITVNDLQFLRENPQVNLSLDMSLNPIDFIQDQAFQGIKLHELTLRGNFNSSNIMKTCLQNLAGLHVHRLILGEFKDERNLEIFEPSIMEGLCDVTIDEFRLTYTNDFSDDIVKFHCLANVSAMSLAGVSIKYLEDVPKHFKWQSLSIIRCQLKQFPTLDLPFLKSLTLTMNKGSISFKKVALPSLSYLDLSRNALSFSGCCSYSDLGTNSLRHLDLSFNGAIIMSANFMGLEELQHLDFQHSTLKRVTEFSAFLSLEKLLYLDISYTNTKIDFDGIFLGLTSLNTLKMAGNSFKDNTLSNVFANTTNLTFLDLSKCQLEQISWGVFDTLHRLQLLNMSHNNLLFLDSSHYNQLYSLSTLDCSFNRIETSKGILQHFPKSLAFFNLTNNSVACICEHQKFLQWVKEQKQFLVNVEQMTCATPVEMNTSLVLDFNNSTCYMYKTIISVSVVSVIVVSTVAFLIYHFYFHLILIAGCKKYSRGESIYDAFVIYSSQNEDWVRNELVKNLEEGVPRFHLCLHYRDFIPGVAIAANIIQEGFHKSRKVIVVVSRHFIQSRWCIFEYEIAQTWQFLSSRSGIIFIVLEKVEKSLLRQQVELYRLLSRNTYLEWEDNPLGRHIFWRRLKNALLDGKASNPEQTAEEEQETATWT
mTLR4/mMD2 (wt / F119A), sequence (Q9JHF9 19-160 F119A): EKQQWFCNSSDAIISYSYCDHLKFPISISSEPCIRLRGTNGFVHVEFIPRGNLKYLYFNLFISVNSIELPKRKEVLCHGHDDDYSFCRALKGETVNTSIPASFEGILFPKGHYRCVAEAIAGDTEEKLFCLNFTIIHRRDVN

Another data set relates to WT mice sera. Nature of the data set: Multiplex immunoassay of serum cytokines and chemokines in mice. As to conditions: GM 10 mg/kg i.p. daily, no DSS. It is filed as in vivo, mouse. The method, boiled down:
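Mice received daily intraperitoneal injections, with PBS (5 mL/kg) as vehicle. Serum was analysed with a bead-based inflammatory cytokine/chemokine panel according to the kit protocol, read on a flow cytometer with a high-throughput sampler.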

A further data set deals with mTLR2 (Mus musculus, UniProt Q9QUN7). Nature of the data set: HEK-Blue mTLR2 SEAP reporter assay. It is filed as cell-based. As to conditions: GM 2, 1, 0.5 mM, 24 h, n = 6. The gist of the method:
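HEK-Blue mTLR2 cells were seeded at 50,000 cells/well in complete DMEM. After 6 h the medium was changed to serum-free DMEM and test compound was added for 24 h. Secreted SEAP was read by mixing supernatant 1:4 with Quanti-Blue, incubating 6 h at 37 °C and measuring absorbance at 620 nm. Values were blanked against water-treated wells.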
(A reporter such as luciferase makes a cellular process visible.)

The next data set relates to WT C57BL/6 J mice. Nature of the data set: DSS-induced colitis model in WT mice. It is filed as in vivo, mouse. The settings on record: GM 10 mg/kg i.p. daily. The method, boiled down:
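Male SPF C57BL/6J mice aged 7–8 weeks, WT or Tlr4-/- (bred in house), were age-, weight- and sex-matched. They drank 3% (w/v) DSS water for 7 days and were then euthanised. Test compound (10 mg/kg) or PBS (5 mL/kg) was given i.p. daily from 2 days before DSS until the end. Body weight was recorded daily.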

Data set [5] concerns IRF signaling in RAW-Dual Tlr4-/- cells. Briefly: RAW-Dual Tlr4-/- IRF reporter. It is filed as cell-based, mouse. The settings on record: 24 h. The method, boiled down:
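RAW-Dual Tlr4-/- cells were seeded at 100,000 cells/well without selection antibiotics, 24 h before a 24 h exposure to test compounds. IRF-driven secreted luciferase was measured by mixing 20 µL supernatant with 50 µL Quanti-Luc 4 and reading luminescence immediately.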

Another data set concerns WT BMDMs. Nature of the data set: RNAseq of WT BMDMs. The settings on record: GM 8 mM, 24 h, n = 3. It is filed as cell-based, mouse. The method, boiled down:
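BMDMs were differentiated 6 days from mouse bone marrow with GM-CSF or L929 supernatant at 800,000 cells/well, switched to serum-free IMDM and stimulated 24 h; MDP 0.4 mM was run alongside. Total RNA was extracted for RNAseq. Differentially expressed genes were called at p < 0.01 and logFC > 1 and plotted as mean heatmaps; n = 3.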

mTLR4, sequence (Q9QUK6 26-835): as the sequence (Q9QUK6 26-835) above
mTLR4, sequence (Q9JHF9 19-160): as the sequence (Q9JHF9 19-160 F119A) above, with A101F counted along it
mTLR2, sequence (Q9QUN7 25-784): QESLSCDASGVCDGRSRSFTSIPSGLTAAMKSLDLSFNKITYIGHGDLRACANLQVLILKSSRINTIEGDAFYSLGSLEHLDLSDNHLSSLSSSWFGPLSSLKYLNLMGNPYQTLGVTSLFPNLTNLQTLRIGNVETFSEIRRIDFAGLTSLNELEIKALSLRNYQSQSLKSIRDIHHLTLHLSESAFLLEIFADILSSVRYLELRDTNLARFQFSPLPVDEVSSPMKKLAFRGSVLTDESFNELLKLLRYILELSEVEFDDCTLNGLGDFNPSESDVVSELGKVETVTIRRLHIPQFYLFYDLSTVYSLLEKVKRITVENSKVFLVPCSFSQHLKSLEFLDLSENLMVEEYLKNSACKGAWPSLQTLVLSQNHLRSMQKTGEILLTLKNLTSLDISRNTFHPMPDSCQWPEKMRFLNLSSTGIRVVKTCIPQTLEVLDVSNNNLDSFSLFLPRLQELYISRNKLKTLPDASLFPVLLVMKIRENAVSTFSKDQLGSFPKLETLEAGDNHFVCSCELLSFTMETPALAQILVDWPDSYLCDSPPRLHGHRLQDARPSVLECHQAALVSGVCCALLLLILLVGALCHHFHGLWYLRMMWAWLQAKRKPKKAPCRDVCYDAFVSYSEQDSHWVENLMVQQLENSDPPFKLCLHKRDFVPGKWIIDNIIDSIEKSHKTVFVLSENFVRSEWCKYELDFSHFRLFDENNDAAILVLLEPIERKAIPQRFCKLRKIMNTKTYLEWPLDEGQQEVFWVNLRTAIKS
mTLR4/mMD2 (wt / F126A), sequence (Q9QUK6 26-835): as the sequence (Q9QUK6 26-835) above
mTLR4/mMD2 (wt / F126A), sequence (Q9JHF9 19-160 F126A): as the sequence (Q9JHF9 19-160 F119A) above, with A101F, F108A counted along it

As for `CC(=O)N[C@H]1[C@H](O[C@H]2[C@H](O[C@H](C)C(=O)O)[C@@H](NC(C)=O)C(O)O[C@@H]2CO)O[C@H](CO)[C@@H](O)[C@@H]1O` (stereo partly drawn) [GM, N-acetylglucosamine-β−1,4-N-acetylmuramic acid], the “TNF-α and IL-6 production in Tlr4-/- BMDMs (in words)” value in the data set on Tlr4-/- BMDMs was “fails to elicit increased levels of TNF-α and IL-6”. Also, the “CD80/86 surface markers in cDC2 population of BMDCs (in words)” value in [1] is “upregulates CD80/86 surface marker expressions”. The “p65 and p38 phosphorylation in WT BMDMs” value in data set [2] was “mild increase in phosphorylation”. Also, the “Effect of mutation mMD-2_F126 on NF-κB activity (in words)” value at mTLR4/mMD2 (wt / F126A) is “abrogated NF-κB activation”. For the same molecule, in data set [3], the “Abundance in the mouse gut after intraperitoneal injection” value is listed as “temporally increased its abundance in the mouse gut”. Moreover, the “NOD2 activation in HEK-Blue reporter cells (in words)” value in the data set on NOD2 is given as “unable to activate NOD1/2”. At mTLR4 (GM 1 mM, polymyxin B 0, 0.1, 1, 10 kU), the “Activity in HEK-Blue mTLR4 reporter cells under polymyxin B titration (in words)” value is recorded as “unaffected by polymyxin B titration”. The “TLR4 stimulation in HEK-Blue mTLR4 reporter cells (in words)” value on mTLR4 (disaccharides 0.5 or 1 mM, GM-A and GM-AE 1 mM) is on record as “stimulate TLR4”. In [4], the “IRF signaling in RAW-Dual WT cells (in words)” value was “dose-dependent activation of both NF-κB and IRF signaling”. For the same molecule, on mTLR4/mMD2 (wt / F119A), the “Effect of mutation mMD-2_F119 on NF-κB activity (in words)” value is listed as “did not significantly impair the activity of GM”. In the data set on WT mice sera, the “Circulating cytokines and chemokines in mice, GM alone” value was “does not significantly alter circulating cytokines and chemokines in mice”. For the same molecule, the “Activation of HEK-Blue mTLR2 reporter cells (in words)” value at mTLR2 was “does not activate”. The “H&E-stained colonic tissue, WT DSS mice” value in the data set on WT C57BL/6 J mice (3% DSS) was “reduced epithelial erosion and mononuclear cell infiltration”. Moreover, in the data set on WT C57BL/6 J mice (3% DSS, RT-qPCR), the “Colonic Il10, WT DSS mice” value was “no significant change in Il10 was observed”; the “Colonic cytoprotective factors Keap1 and Hspb1, WT DSS mice” value is given as “upregulated”; the “Colonic expression of Tnfa, Il1b, Ccl2, WT DSS mice” value is “significantly suppressed”. In the data set with WT C57BL/6 J mice (without DSS treatment), the Morbidity in mice entry is “did not result in any morbidity in mice”. Also, the “IRF signaling in RAW-Dual Tlr4-/- cells (in words)” value in data set [5] is listed as “minimal activity”. Besides, the “Cytokine and chemokine genes (Il12a/b, Il6, Il1a/b, Csf3, Ccl5, Cxcl1) by RNAseq, WT BMDMs” value in the data set with WT BMDMs is “significantly upregulated”.
